From ChEMBL document CHEMBL1765085, “Cytotoxic and apoptosis-inducing activities of triterpene acids from Poria cocos” (J Nat Prod, 2011)
Activity calls are given as the source filed them. The rule behind the calls is not given here.

Tests used:
[1] = test system: HL-60; assay: Cell cycle arrest in human HL60 cells assessed as accumulation at G2/M phase at 30 uM after 24 hrs by flow cytometry (reference value: 6.0%); type: functional
In short: (§1)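 Cells seeded at 1 × 10^5 per sample for HL60 and 1.5 × 10^5 for A549, then exposed to 30 μM for 0, 24 or 48 h. After a PBS wash, DNA was stained with Nim-DAPI for 10 min at room temperature. Phase distribution was read by flow cytometry, with the sub-G1 (fragmented DNA) fraction taken as the apoptosis index. Values are means of three experiments.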

[2] = test system: OVCAR-3; assay: Cytotoxicity in human OVCAR3 cells assessed as cell viability after 48 hrs by MTT assay; type: functional, cell-based; details: OVCAR-3, 48 h
In short: (§2)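 Growth conditions: RPMI 1640 for HL60, CRL1579, NIH:OVCAR-3, SK-BR-3, DU145 and PANC-1; D-MEM for A549; MEM for WI-38; all with 10% FBS and antibiotics, 37 °C, 5% CO2. Seeded at 3 × 10^3 cells/well (OVCAR-3 1 × 10^4), then treated 48 h with 10^-4 to 10^-6 M. MTT for 3 h, formazan dissolved in 0.04 M HCl/2-propanol, A570/630. IC50 (50% growth inhibition) from triplicates.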

[3] = test system: HL-60; assay: Cell cycle arrest in human HL60 cells assessed as accumulation at S phase at 30 uM after 24 hrs by flow cytometry (reference value: 42.6%); type: functional; in short: as §1
[4] = test system: HL-60; assay: Cell cycle arrest in human HL60 cells assessed as accumulation at G2/M phase at 30 uM after 48 hrs by flow cytometry (reference value: 6.0%); type: functional; in short: as §1
[5] = test system: HL-60; assay: Induction of apoptosis in human HL60 cells assessed as late apoptotic cells at 30 uM after 24 hrs by AnnexinV/propidium iodide staining (Rvb =3.3%); type: functional
[6] = test system: A549; assay: Induction of apoptosis in human A549 cells assessed as early apoptotic cells at 30 uM after 48 hrs by AnnexinV/propidium iodide staining (Rvb =4.3%); type: functional
[7] = test system: HL-60; assay: Cell cycle arrest in human HL60 cells assessed as accumulation at S phase at 30 uM after 48 hrs by flow cytometry (reference value: 42.6%); type: functional; in short: as §1
[8] = test system: DU-145; assay: Cytotoxicity in human DU145 cells assessed as cell viability after 48 hrs by MTT assay; type: functional, cell-based; details: DU-145, 48 h; in short: as §2
[9] = test system: HL-60; assay: Induction of apoptosis in human HL60 cells assessed as necrotic cells at 30 uM after 48 hrs by AnnexinV/propidium iodide staining (Rvb =2.3%); type: functional
[10] = test system: HL-60; assay: Induction of apoptosis in human HL60 cells assessed as early apoptotic cells at 30 uM after 48 hrs by AnnexinV/propidium iodide staining (Rvb =7.6%)
[11] = test system: A549; assay: Cell cycle arrest in human A549 cells assessed as accumulation at Go/G1 phase at 30 uM after 24 hrs by flow cytometry (reference value: 64.3%); type: functional; in short: as §1
[12] = test system: HL-60; assay: Induction of apoptosis in human HL60 cells assessed as accumulation at Go/G1 phase at 30 uM after 48 hrs by flow cytometry (reference value: 51.4%); type: functional; in short: as §1
[13] = test system: HL-60; assay: Induction of apoptosis in human HL60 cells assessed as early apoptotic cells at 30 uM after 24 hrs by AnnexinV/propidium iodide staining (Rvb =7.6%)
[14] = test system: A549; assay: Induction of mitochondrial signal transduction pathway-mediated apoptosis in human A549 cells assessed as increase in cleaved caspase-9 level at 30 uM after 24 to 48 hrs by Western blot analysis
[15] = test system: HL-60; assay: Induction of apoptosis in human HL60 cells assessed as late apoptotic cells at 30 uM after 48 hrs by AnnexinV/propidium iodide staining (Rvb =3.3%); type: functional
[16] = test system: HL-60; assay: Cell cycle arrest in human HL60 cells assessed as accumulation at sub-G1 phase at 30 uM after 24 hrs by flow cytometry (reference value: 3.0%); type: functional; in short: as §1
[17] = test system: A549; assay: Induction of apoptosis in human A549 cells assessed as viable cells at 30 uM after 24 hrs by AnnexinV/propidium iodide staining (Rvb =91.2%); type: functional; details: A549, 24 h, read-out: Activity
[18] = Cytotoxicity in human AZ-521 cells assessed as cell viability after 48 hrs by MTT assay; type: functional, cell-based; details: AZ-521, 48 h
[19] = test system: A549; assay: Induction of mitochondrial signal transduction pathway-mediated apoptosis in human A549 cells assessed as increase in cleaved caspase-3 level at 30 uM after 24 to 48 hrs by Western blot analysis
[20] = test system: A549; assay: Cell cycle arrest in human A549 cells assessed as accumulation at Go/G1 phase at 30 uM after 48 hrs by flow cytometry (reference value: 64.3%); type: functional; in short: as §1
[21] = test system: A549; assay: Cell cycle arrest in human A549 cells assessed as accumulation at S phase at 30 uM after 24 hrs by flow cytometry (reference value: 27.7%); type: functional; in short: as §1
[22] = test system: HL-60; assay: Induction of mitochondrial signal transduction pathway-mediated apoptosis in human HL60 cells assessed as increase in cleaved caspase-9 level at 30 uM after 8 hrs by Western blot analysis; type: functional, cell-based
In short: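 HL60 cells (1 × 10^6) pre-incubated 24 h, then exposed to 30 μM final for 8 h. Whole-cell lysates in extraction buffer, resolved on 15% SDS-PAGE, blotted to PVDF, probed overnight at 4 °C with anti-caspase-8 or anti-caspase-9 primary antibodies, β-actin as loading reference. Procaspase loss and cleaved caspase bands read.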

[23] = test system: A549; assay: Induction of apoptosis in human A549 cells assessed as late apoptotic cells at 30 uM after 48 hrs by AnnexinV/propidium iodide staining (Rvb =1.1%); type: functional
[24] = test system: HL-60; assay: Induction of apoptosis in human HL60 cells assessed as necrotic cells at 30 uM after 24 hrs by AnnexinV/propidium iodide staining (Rvb =2.3%); type: functional
[25] = test system: A549; assay: Cytotoxicity in human A549 cells assessed as cell viability after 48 hrs by MTT assay; type: functional, cell-based; details: A549, 48 h; in short: as §2
[26] = test system: A549; assay: Induction of mitochondrial signal transduction pathway-mediated apoptosis in human A549 cells assessed as increase in Bax level at 30 uM after 24 to 48 hrs by Western blot analysis; type: functional, cell-based
In short: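 A549 cells (1.5 × 10^5) were pre-incubated 24 h, then given 30 μM for 24 or 48 h. Whole-cell lysates were run on 15% SDS-PAGE, transferred to PVDF and probed overnight at 4 °C for Bax, Bcl-2 and β-actin. The Bcl-2 band was quantified by densitometry relative to untreated cells, n = 3.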

[27] = Cytotoxicity in human CRL1579 cells assessed as cell viability after 48 hrs by MTT assay; type: functional, cell-based; in short: as §2
[28] = test system: A549; assay: Cell cycle arrest in human A549 cells assessed as accumulation at G2/M phase at 30 uM after 48 hrs by flow cytometry (reference value: 4.9%); type: functional; in short: as §1
[29] = test system: A549; assay: Induction of apoptosis in human A549 cells assessed as necrotic cells at 30 uM after 24 hrs by AnnexinV/propidium iodide staining (Rvb =3.4%); type: functional
[30] = test system: PANC-1; assay: Cytotoxicity in human PANC1 cells assessed as cell viability after 48 hrs by MTT assay; type: functional, cell-based; details: PANC-1, 48 h; in short: as §2

## C=C(CC[C@@H](CO)[C@H]1[C@H](O)C[C@@]2(C)C3=CC[C@@H](C(=C)C)[C@](C)(CCCO)C3=CC[C@]12C)C(C)C [PORICOTRIOL A]
[1]
  Activity: 8.8%
[2]
  IC50: 2.2 µM
[3]
  Activity: 28.9%
[4]
  Activity: 10.9%
[5]
  Activity: 14%
[6]
  Activity: 24.1%
[7]
  Activity: 30.5%
[8]
  IC50: 14.5 µM
[9]
  Activity: 2.5%
[10]
  Activity: 52.5%
[11]
  Activity: 77.2%
[12]
  Activity: 58.6%
[13]
  Activity: 48.1%
[14]
  Activity: inactive
[15]
  Activity: 30.4%
[16]
  Activity: 35.4%
[17]
  viability at 30 µM: 89.2%
[18]
  IC50: 1.4 µM
[19]
  Activity: inactive
[20]
  Activity: 73%
[21]
  Activity: 7.8%
[22]
  Activity: Active
[23]
  Activity: 20.2%
[24]
  Activity: 3.2%
[25]
  IC50: 4.2 µM
[26]
  Activity: inactive
[27]
  IC50: 5.5 µM
[28]
  Activity: 3.6%
[29]
  Activity: 4.3%
[30]
  IC50: 26.3 µM
